Measured values from ChEMBL document CHEMBL3758104, “Reinvestigating Old Pharmacophores: Are 4-Aminoquinolines and Tetraoxanes Potential Two-Stage Antimalarials?” (J Med Chem, 2016).
Calls of active or inactive are those of the source. The calls are words filed in the database; no cut-off is given here.

Tests used:
[1] = test system: Plasmodium falciparum; experiment: Antimalarial activity against chloroquine-resistant Plasmodium falciparum W2 after 48 hrs by [3H]hypoxanthine incorporation assay; assay type: functional, organism-based
Method in brief: (§1)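 P. falciparum D6 (Sierra I/UNC clone), W2 (Indochina I clone), TM91C235 (South-East Asian clone) cultured with compound; growth inhibition by [3H]hypoxanthine incorporation (modified Desjardins/Milhous method). Chloroquine, mefloquine, artemisinin as positive controls. IC50 in nM; technical triplicates, curve fits R2 0.96–1.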

[2] = test system: Plasmodium berghei; experiment: Antimalarial activity against Plasmodium berghei ANKA infected in C57Bl6 mouse at 80 mg/kg/day, po measured on day 3 to 5 by Thompson test; assay type: functional
[3] = Selectivity index, ratio of IC50 for human HepG2 cells to IC50 for chloroquine susceptible Plasmodium falciparum D6; assay type: toxicity, cell-based; conditions: read-out: Ratio IC50
[4] = test system: Plasmodium berghei; experiment: Antimalarial activity against Plasmodium berghei ANKA infected in C57Bl6 mouse assessed as increase in cure rate at 80 mg/kg/day, po administered for day 3 to 5 by Thompson test; assay type: functional, organism-based
Method in brief: (§2)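 Modified Thompson test: C57Bl6 female mice inoculated intraperitoneally on day 0 with 1×10^6 P. berghei ANKA-infected erythrocytes; compound suspended in 0.5% hydroxyethylcellulose–0.1% Tween 80, given orally once daily on days 3, 4 and 5 post infection. Parasitemia by Giemsa-stained thin tail-blood smears on days 0, 3, 6, 10, 13, 17, 20, 24, 27, 31. Cure = survival without parasitemia to day 31.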

[5] = test system: Plasmodium falciparum; experiment: Antimalarial activity against mutidrug resistant Plasmodium falciparum TM91C235 after 48 hrs by [3H]hypoxanthine incorporation assay; assay type: functional, organism-based; method in brief: as §1
[6] = test system: Mus musculus; experiment: Toxicity in Plasmodium berghei ANKA infected C57Bl6 mouse at 160 mg/kg/day, po administered for 3 days measured 2 times a day for 31 days; assay type: organism-based; conditions: in vivo, 744 h
[7] = Inhibition of beta hematin formation measured as hemin equivalent after 18 hrs; assay type: physicochemical
Method in brief: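 Hemin (16 mM in DMSO) mixed with compound at 0.125–5 mol equiv to hemin, plus water and 8 M acetate buffer pH 5.2, 25% DMSO final. Incubated 18 h at 37 °C. Pellet washed with DMSO, dissolved in 0.1 M NaOH, absorbance read at 405 nm (corrected at 670 nm) against a hemin calibration.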

[8] = test system: Plasmodium falciparum; experiment: Antimalarial activity against chloroquine-susceptible Plasmodium falciparum D6 after 48 hrs by [3H]hypoxanthine incorporation assay; assay type: functional, organism-based; method in brief: as §1
[9] = test system: Plasmodium berghei; experiment: Antimalarial activity against Plasmodium berghei ANKA infected in C57Bl6 mouse at 160 mg/kg/day, po measured on day 3 to 5 by Thompson test; assay type: functional
[10] = test system: HepG2; experiment: Cytotoxicity against human HepG2 cells after 48 hrs by MTT assay; assay type: cell-based; conditions: HepG2, 48 h
[11] = test system: Plasmodium berghei; experiment: Antimalarial activity against sporozoite stage of Plasmodium berghei infected in human Huh7 cells assessed as inhibition of parasite infection pre-incubated for 24 hrs followed by parasite infection measured after 48 hrs by bioluminescence assay; assay type: functional, organism-based; conditions: Huh-7
[12] = test system: Plasmodium berghei; experiment: Antimalarial activity against sporozoite stage of Plasmodium berghei infected in human Huh7 cells assessed as remaining parasite infection at 5 uM pre-incubated for 24 hrs followed by parasite infection measured after 48 hrs by bioluminescence assay; conditions: Huh-7
[13] = Half life in human liver microsomes at 1 uM by LC-MS/MS analysis; assay type: ADME
[14] = Half life in mouse liver microsomes at 1 uM by LC-MS/MS analysis; assay type: ADME
[15] = test system: Plasmodium berghei; experiment: Antimalarial activity against Plasmodium berghei ANKA infected in C57Bl6 mouse assessed as reduction of parasitemia at 160 mg/kg/day, po administered for day 3 to 5 measured after 10 to 14 days by Thompson test; assay type: functional, organism-based; method in brief: as §2
[16] = test system: Plasmodium berghei; experiment: Antimalarial activity against Plasmodium berghei ANKA infected in C57Bl6 mouse at 40 mg/kg/day, po on days 3 to 5 by Thompson test; assay type: functional
[17] = test system: Plasmodium berghei; experiment: Antimalarial activity against Plasmodium berghei ANKA infected in C57Bl6 mouse assessed as reduction of parasitemia at 160 mg/kg/day, po administered for day 3 to 5 measured on day 6 by Thompson test; assay type: functional, organism-based; method in brief: as §2
[18] = test system: Plasmodium berghei; experiment: Antimalarial activity against Plasmodium berghei ANKA infected in po dosed C57Bl6 mouse administered on day 3 to 5 by Thompson test; assay type: functional; method in brief: as §2
[19] = test system: Plasmodium berghei; experiment: Antimalarial activity against sporozoite stage of Plasmodium […] infected in human HepG2 cells; assay type: functional, organism-based
[20] = test system: RAW264.7; experiment: Cytotoxicity against mouse RAW264.7 cells; assay type: cell-based
[21] = Selectivity index, ratio of IC50 for mouse RAW 264.7 cells to IC50 for chloroquine susceptible Plasmodium falciparum D6; assay type: toxicity; conditions: read-out: Ratio IC50

Row | Structure (SMILES) | IC50 [1] [nM] | selectivity ratio [3] | IC50 [5] [nM] | Activity [6] | IC50 [8] [nM] | IC50 [10] [nM] | also measured
1 | CC(CCNCC12CC3CC(CC(C3)C1)C2)Nc1c(F)cnc2ccccc12 (stereo unspecified) | 157 | 3 | 259 | Non-toxic | 60 | – | MST [2]: 12.8 days; Activity [4]: inactive; IC50 [7]: 0.61 equiv
2 | CCN(CC)CCCNc1nc2cc(Cl)ccc2cc1F | – | – | – | Non-toxic | – | – | MST [9]: 20.2 days
3 | CC(CCCNCC12CC3CC(CC(C3)C1)C2)Nc1c(F)cnc2cc(Cl)ccc12 (stereo unspecified) | 488 | 18 | 342 | – | 198 | 3550 | –
4 | CC(CCCNCCC12CC3CC(CC(C3)C1)C2)Nc1ccnc2ccccc12 (stereo unspecified) | 393 | 133 | 286 | – | 12 | 1590 | –
5 | O[C@@H](c1cc(C(F)(F)F)nc2c(C(F)(F)F)cccc12)[C@H]1CCCCN1 [(S,R)-MEFLOQUINE] | 5 | – | – | – | – | – | –
6 | CC(NCCCCNc1ccnc2cc(Cl)ccc12)C12CC3CC(CC(C3)C1)C2 (stereo unspecified) | 25 | 441 | 19 | – | 7 | 3090 | –
7 | CCN(CC)CCCC(C)Nc1c(F)cnc2cc(Cl)ccc12 (stereo unspecified) | – | – | – | Non-toxic | – | – | MST [9]: 16.8 days; IC50 [11]: 1000 nM; % infection at 5 µM [12]: 35%; IC50 [7]: 1.07 equiv
8 | CC(CCNCCC12CC3CC(CC(C3)C1)C2)Nc1c(F)cnc2ccccc12 (stereo unspecified) | 394 | 3 | 546 | – | 154 | – | –
9 | CC(CCNCCC12CC3CC(CC(C3)C1)C2)Nc1ccnc2cc(Cl)ccc12 (stereo unspecified) | 13 | 1870 | 13 | – | 13 | 24300 | half-life at 1 µM [13]: 60 min; half-life at 1 µM [14]: 60 min; IC50 [11]: 2500 nM; % infection at 5 µM [12]: 8%
10 | Fc1ccc2scc(CNCCCCNc3ccnc4cc(Cl)ccc34)c2c1 | – | – | – | Non-toxic | – | – | MST [9]: 30 days; MST [2]: 30.2 days
11 | Clc1ccc2c(NCCNCC34CC5CC(CC(C5)C3)C4)ccnc2c1 | – | – | – | Non-toxic | – | – | Activity [15]: inactive; MST [16]: >21.4 days; Activity [17]: Active; MAC [18]: 40 mg/kg/day
12 | CC(CCNCC12CC3CC(CC(C3)C1)C2)Nc1nc2cc(Cl)ccc2cc1F (stereo unspecified) | – | – | – | – | – | – | IC50 [11]: 1000 nM; % infection at 5 µM [12]: 2%
13 | CCN(CC)CCCC(C)Nc1nc2cc(Cl)ccc2cc1F (stereo unspecified) | – | – | – | – | – | – | IC50 [11]: 1000 nM; % infection at 5 µM [12]: 40%; IC50 [7]: 2.43 equiv
14 | O=C1C(O)=C([C@H]2CC[C@H](c3ccc(Cl)cc3)CC2)C(=O)c2ccccc21 [ATOVAQUONE] | – | – | – | – | – | – | IC50 [19]: 22 nM
15 | CC(CNCC12CC3CC(CC(C3)C1)C2)Nc1ccnc2cc(Cl)ccc12 (stereo unspecified) | 3 | – | 1 | – | 1 | – | IC50 [20]: 2900 nM; half-life at 1 µM [13]: 11 min; half-life at 1 µM [14]: 10 min; selectivity ratio [21]: 2900
16 | CC(CCNCCC12CC3CC(CC(C3)C1)C2)Nc1c(F)cnc2cc(Cl)ccc12 (stereo unspecified) | 203 | 22 | 171 | – | 143 | 3210 | IC50 [11]: 1000 nM; % infection at 5 µM [12]: 3%

Row | Structure (SMILES) | IC50 [1] [nM] | selectivity ratio [3] | IC50 [5] [nM] | Activity [6] | IC50 [8] [nM] | IC50 [10] [nM] | also measured
17 | CCN(CC)CCCC(C)Nc1ccnc2cc(Cl)ccc12 (stereo unspecified) [CHLOROQUINE] | – | – | – | – | – | – | MST [9]: >31 days; MST [2]: 25.6 days; IC50 [19]: 9000 nM
18 | CC(CCNCC12CC3CC(CC(C3)C1)C2)Nc1ccnc2ccccc12 (stereo unspecified) | 185 | 136 | 135 | Non-toxic | 17 | 2320 | half-life at 1 µM [13]: 60 min; MST [2]: 15.2 days; half-life at 1 µM [14]: 60 min; Activity [4]: inactive; IC50 [7]: 1.22 equiv
19 | CC(CCCNc1ccnc2cc(Cl)ccc12)NCCC12CC3CC(CC(C3)C1)C2 (stereo unspecified) | 81 | 289 | 47 | – | 9 | 2600 | –
20 | CC(CNc1ccnc2cc(Cl)ccc12)NCC12CC3CC(CC(C3)C1)C2 (stereo unspecified) | 10 | – | 9 | – | 2 | – | IC50 [20]: 3770 nM; half-life at 1 µM [13]: 13 min; half-life at 1 µM [14]: 10 min; selectivity ratio [21]: 1890
21 | CC(CNc1ccnc2cc(Cl)ccc12)NCCC12CC3CC(CC(C3)C1)C2 (stereo unspecified) | 7 | 4190 | 7 | Non-toxic | 6 | 25100 | half-life at 1 µM [13]: 27 min; MST [2]: 15.3 days; half-life at 1 µM [14]: 60 min; Activity [15]: inactive; Activity [17]: Active; MAC [18]: 80 mg/kg/day
22 | CC(NCCCNc1ccnc2cc(Cl)ccc12)C12CC3CC(CC(C3)C1)C2 (stereo unspecified) | 22 | 790 | 15 | – | 4 | – | IC50 [20]: 3160 nM; half-life at 1 µM [13]: 16 min; half-life at 1 µM [14]: 11 min
23 | CC(CCCNc1ccnc2cc(Cl)ccc12)NCC12CC3CC(CC(C3)C1)C2 (stereo unspecified) | 282 | 32 | 165 | – | 51 | 1610 | –
24 | CC(CCCNCCC12CC3CC(CC(C3)C1)C2)Nc1c(F)cnc2cc(Cl)ccc12 (stereo unspecified) | 547 | 9 | 590 | – | 288 | 2610 | –
25 | CC(CCCNCC12CC3CC(CC(C3)C1)C2)Nc1ccnc2cc(Cl)ccc12 (stereo unspecified) | 22 | 1160 | 23 | – | 21 | 24300 | half-life at 1 µM [13]: 49 min; half-life at 1 µM [14]: 57 min
26 | C[C@H]1[C@H](N2CCS(=O)(=O)CC2)O[C@@H]2O[C@@]3(C)CC[C@H]4[C@H](C)CC[C@@H]1[C@@]24OO3 [ARTEMIFONE] | – | – | – | – | – | – | IC50 [19]: 40 nM
27 | CC(CNCCC12CC3CC(CC(C3)C1)C2)Nc1ccnc2cc(Cl)ccc12 (stereo unspecified) | 4 | – | 1 | Non-toxic | 1 | – | IC50 [20]: 2910 nM; half-life at 1 µM [13]: 57 min; MST [9]: 27.6 days; half-life at 1 µM [14]: 60 min; Activity [15]: inactive; Activity [17]: Active; selectivity ratio [21]: 2910
28 | Fc1ccc2c(CNCCCNc3ccnc4cc(Cl)ccc34)csc2c1 | – | – | – | Non-toxic | – | – | MST [9]: 26.4 days
29 | CC(CCNCCC12CC3CC(CC(C3)C1)C2)Nc1ccnc2ccccc12 (stereo unspecified) | 126 | 227 | 102 | – | 7 | 1590 | –
30 | C[C@@H]1CC[C@H]2[C@@H](C)C(=O)O[C@@H]3O[C@@]4(C)CC[C@@H]1[C@]32OO4 [ARTEMISININ] | 7 | – | 13 | – | 9 | – | IC50 [19]: 12000 nM
31 | COC(=O)CCC(C)[C@H]1CC[C@H]2[C@@H]3[C@H](OC(C)=O)C[C@@H]4CC5(CC[C@]4(C)[C@H]3C[C@H](OC(C)=O)[C@]12C)OOC1(CCCCC1)OO5 (stereo partly specified) | – | – | – | – | – | – | IC50 [11]: < 1000 nM; % infection at 5 µM [12]: 31%
32 | CCN(CC)CCCNc1c(F)cnc2cc(Cl)ccc12 | – | – | – | Non-toxic | – | – | MST [9]: 14.6 days
